Measurements reported in BindingDB's records for doi:10.1021/jm4003654 (Xavier University of Louisiana, 2013).

Key:
CYP2A6 = biological target: T1, CYP2A6 (Homo sapiens, UniProt P11509); experiment: Inhibition of CYP2A6 (unknown origin)-mediated coumarin 7-hydroxylation after 5 mins by spectrofluorimetric analysis; conditions: probe coumarin (7-hydroxylation)
T1 sequence (P11509 whole entry): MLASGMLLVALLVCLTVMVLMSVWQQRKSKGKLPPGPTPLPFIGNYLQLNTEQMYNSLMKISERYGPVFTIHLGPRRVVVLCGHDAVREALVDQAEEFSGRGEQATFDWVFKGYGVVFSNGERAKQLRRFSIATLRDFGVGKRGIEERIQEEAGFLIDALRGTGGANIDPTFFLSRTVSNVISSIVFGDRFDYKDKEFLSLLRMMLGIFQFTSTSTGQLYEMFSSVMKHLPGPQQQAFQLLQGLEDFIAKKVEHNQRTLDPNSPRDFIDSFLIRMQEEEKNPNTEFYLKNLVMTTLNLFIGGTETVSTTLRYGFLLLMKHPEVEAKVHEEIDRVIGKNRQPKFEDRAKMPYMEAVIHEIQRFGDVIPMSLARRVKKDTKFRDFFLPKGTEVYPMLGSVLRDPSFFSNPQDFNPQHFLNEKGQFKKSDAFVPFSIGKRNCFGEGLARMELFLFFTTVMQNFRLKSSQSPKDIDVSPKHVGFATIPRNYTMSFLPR
In short: (§1)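 Microsomal P450 (final 5 nM) in 0.1 M potassium phosphate pH 7.6 with MgCl2; resorufin ether or coumarin substrate final 5 μM from DMSO stock; inhibitor added in DMSO, DMSO alone for controls. Reaction started with NADPH regenerating system (NADP+, glucose 6-phosphate, G6P dehydrogenase) at 37 °C; product formation followed fluorimetrically as progress curves.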

[1] = biological target: Cytochrome P450 2B1 (Rattus norvegicus) (UniProt P00176); experiment: Inhibition of CYP2B1 (rat)-mediated depentylation of resorufin pentyl ether after 5 mins by spectrofluorimetric analysis
Cytochrome P450 1A1 = biological target: T2, Cytochrome P450 1A1 (Homo sapiens, UniProt P04798); experiment: Inhibition of CYP1A1 (unknown origin)-mediated deethylation of resorufin ethyl ether after 5 mins by spectrofluorimetric analysis; in short: as §1
T2 sequence (P04798 whole entry): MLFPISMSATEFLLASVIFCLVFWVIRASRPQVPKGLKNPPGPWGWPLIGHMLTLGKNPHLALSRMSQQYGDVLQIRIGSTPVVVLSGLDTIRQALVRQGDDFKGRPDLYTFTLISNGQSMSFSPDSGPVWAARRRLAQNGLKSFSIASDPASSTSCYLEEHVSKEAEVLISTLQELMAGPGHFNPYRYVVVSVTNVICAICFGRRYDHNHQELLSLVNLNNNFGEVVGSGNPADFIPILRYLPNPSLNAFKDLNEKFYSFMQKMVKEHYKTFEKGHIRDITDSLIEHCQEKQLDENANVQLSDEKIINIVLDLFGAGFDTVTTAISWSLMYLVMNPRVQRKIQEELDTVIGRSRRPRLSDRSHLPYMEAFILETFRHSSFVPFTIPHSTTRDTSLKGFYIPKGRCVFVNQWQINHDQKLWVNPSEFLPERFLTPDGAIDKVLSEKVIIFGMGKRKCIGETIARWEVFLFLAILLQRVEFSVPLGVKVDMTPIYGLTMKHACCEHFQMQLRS

Chain of Cytochrome P450 2B1 (Rattus norvegicus) (P00176 whole entry, looked up): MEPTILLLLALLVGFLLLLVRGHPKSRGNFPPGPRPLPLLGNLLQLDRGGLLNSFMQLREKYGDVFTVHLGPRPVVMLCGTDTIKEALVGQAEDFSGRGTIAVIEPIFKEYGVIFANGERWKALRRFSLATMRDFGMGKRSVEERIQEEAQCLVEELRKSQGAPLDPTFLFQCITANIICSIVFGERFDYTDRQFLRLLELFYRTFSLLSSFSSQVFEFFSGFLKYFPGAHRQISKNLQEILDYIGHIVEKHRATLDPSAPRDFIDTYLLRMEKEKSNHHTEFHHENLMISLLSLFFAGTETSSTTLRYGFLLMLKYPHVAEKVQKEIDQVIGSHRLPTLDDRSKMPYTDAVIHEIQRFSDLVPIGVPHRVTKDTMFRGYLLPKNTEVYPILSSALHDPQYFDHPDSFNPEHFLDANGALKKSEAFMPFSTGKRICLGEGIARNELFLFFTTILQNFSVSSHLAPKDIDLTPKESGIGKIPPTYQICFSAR

SMILES	IC50 at 5 min (CYP2A6) [µM]	IC50 [1] [µM]	IC50 (Cytochrome P450 1A1) [µM]
O=c1cccc2oc(-c3ccc4c(c3)C=CCO4)cc(O)c1-2	> 25	> 25	
C#CCOc1ccc(-c2cc(O)c3c(=O)cccc-3o2)cc1	> 25	> 25	
O=c1cccc2oc(-c3ccc4c(c3)OCC=C4)cc(O)c1-2	> 25	> 25	
O=c1cccc2oc(-c3cccc4c3C=CCO4)cc(O)c1-2	> 25	> 25	
C#CCOc1cccc(-c2cc(O)c3c(=O)cccc-3o2)c1	> 25	4.08	
O=c1cc(-c2ccccc2)oc2cccc(O)c12 [5-Hydroxy-2-phenyl-chromen-4-one]			4.03
